Assay [1] has as its target Growth factor receptor-bound protein 2 (Homo sapiens, UniProt P62993). The experiment in a line: Inhibition against Growth factor receptor bound protein 2 binding using ELISA technique. The method in brief: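 Competition ELISA: biotinylated SHC-derived Grb2 SH2-binding phosphopeptide bound at 20 ng/mL to plates overnight, then blocked with 5% BSA in TBS. Recombinant Grb2 SH2-GST fusion was preincubated with serial inhibitor dilutions, then added. After washing with 0.1% BSA/TBS, bound protein was detected with anti-GST and alkaline phosphatase-conjugated secondary, using p-nitrophenyl phosphate colorimetry. Each compound had at least three determinations, with a positive control.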
(In general: In an ELISA, binding on a coated surface is turned into a signal by an enzyme label.)

The next assay relates to MDA-MB-453. The experiment in a line: (§1) Growth inhibition against MDA-453 breast cancer cells. In kind it is functional, cell-based. Particulars: Homo sapiens. The method in brief: (§2)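 MDA-453 cells seeded at 500 per well and kept in IMEM with 10% fetal bovine serum at 37 °C under 5% CO₂. Inhibitor dilutions were added, with fresh drug solution each day for 5 days. Growth was read by MTT (0.5 mg/mL, 4 h), then medium removed and dissolved cells read at 570 nm. Results are expressed as percent of no-drug control.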

The nature of assay [2]: as §1. The assay is classed as functional, cell-based. The note with it: Homo sapiens, Cancer cell lines. The method in brief:
as §2

Growth factor receptor-bound protein 2, sequence (P62993 whole entry, the tested form may be a part): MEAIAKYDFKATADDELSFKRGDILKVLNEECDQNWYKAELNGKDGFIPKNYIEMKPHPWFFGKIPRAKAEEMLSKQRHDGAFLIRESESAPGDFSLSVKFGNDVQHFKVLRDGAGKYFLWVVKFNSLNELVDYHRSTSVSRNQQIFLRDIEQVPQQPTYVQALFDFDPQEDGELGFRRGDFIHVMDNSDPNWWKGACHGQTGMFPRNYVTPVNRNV

As for `CC1(C)NC(=O)[C@@H](CC(=O)O)[C@@H](c2ccc(CP(=O)(O)O)cc2)/C=C/C[C@@H](CC2=c3ccccc3=CCC2)CNC(=O)[C@H](CC(N)=O)NC1=O`, the concentration for half-maximal inhibition (IC50) in assay [1] is 0.008 µM; with MDA-MB-453, 8 µM.
The like results for `NC(=O)C[C@@H]1NC(=O)C2(CCCCC2)NC(=O)C[C@@H](c2ccc(CP(=O)(O)O)cc2)C/C=C/C[C@@H](Cc2cccc3ccccc23)CNC1=O` were, in that order, over 10 µM and over 50 µM.
For `NC(=O)C[C@H](NC(=O)C1(NC(=O)[C@H](Cc2ccc(CP(=O)(O)O)cc2)NC(=O)C(=O)O)CCCCC1)C(=O)NCCCC1=c2ccccc2=CCC1`, in assay [2], it took 5 µM to reach half-maximal inhibition (IC50).
Regarding `NC(=O)C[C@@H]1NC(=O)C2(CCCCC2)NC(=O)C[C@@H](c2ccc(CP(=O)(O)O)cc2)/C=C/C[C@@H](CC2=c3ccccc3=CCC2)CNC1=O`, the IC50 in assay [1] was 0.02 µM.
In the case of `NC(=O)C[C@@H]1NC(=O)C2(CCCCC2)NC(=O)[C@@H](CC(=O)O)[C@@H](c2ccc(CP(=O)(O)O)cc2)/C=C/C[C@@H](CC2=c3ccccc3=CCC2)CNC1=O`, the IC50 worked out at 0.002 µM in assay [1] and 0.8 µM with MDA-MB-453.

For orientation: IC50 means the point on the concentration scale where inhibition reaches its midpoint.

The values above are taken from ChEMBL document CHEMBL1145101, “Macrocyclization in the design of Grb2 SH2 domain-binding ligands exhibiting high potency in whole-cell systems” (J Med Chem, 2003).
